ChEMBL document CHEMBL1649151, “Urinary bactericidal activity of Doripenem versus that of levofloxacin in patients with complicated urinary tract infections or pyelonephritis” (Antimicrob Agents Chemother, 2009)
Converted amounts (≈) assume the structure as drawn.

Legend:
Escherichia coli [1] = assay: Antimicrobial activity against Escherichia coli 2062717 B-P isolated from patient with pyelonephritis by Etest; assay type: functional
Enterococcus faecalis [2] = assay: Antimicrobial activity against Enterococcus faecalis 1780065 B-B isolated from patient with pyelonephritis by Etest; assay type: functional
Escherichia coli [3] = assay: Antimicrobial activity against Escherichia coli 1949821 B-M isolated from patient with pyelonephritis assessed as >3-log reduction in urinary bacterial titer after 12 hrs; assay type: functional, Urine
How it was run: (§1)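 Urine was collected on day 3 of i.v. therapy (steady state) over 4-h intervals from infusion start (0–4 to 20–24 h), stored at –80°C and sterile filtered. It was serially diluted twofold (1:0 up to 1:131,072) in the patient's own pre-dose drug-free urine. Microdilution used a final inoculum of 1.0 x 10^6 to 9.5 x 10^6 CFU/ml, incubated 18 h at 37°C in air. 10 µl was subcultured onto 5% blood Columbia agar for 24 h at 37°C. The bactericidal endpoint was >99.9% (>3-log) kill, reported as a reciprocal titer.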

Pseudomonas aeruginosa [4] = assay: Antimicrobial activity against Pseudomonas aeruginosa ATCC 27853 isolated from patient with pyelonephritis by Etest; assay type: functional
Escherichia coli [5] = assay: Antimicrobial activity against Escherichia coli 1949821 B-M isolated from patient with pyelonephritis assessed as >3-log reduction in urinary bacterial titer after 16 hrs; assay type: functional, Urine; how it was run: as §1
Escherichia coli [6] = assay: Antimicrobial activity against Escherichia coli 1949821 B-M isolated from patient with pyelonephritis assessed as >3-log reduction in urinary bacterial titer after 8 hrs; assay type: functional, Urine
How it was run: (§2)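 Patient urine was collected on day 3 of i.v. therapy (steady state) over 4-h intervals after infusion start, stored at –80°C, and sterile filtered. It was twofold serially diluted (1:0 to 1:131,072) in the patient's own pre-dose drug-free urine, inoculated to 1.0 x 10^6–9.5 x 10^6 CFU/ml, and incubated for 18 h at 37°C. Subcultures were grown on blood agar for 24 h. The UBT is the reciprocal of the highest dilution giving >99.9% kill.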

Escherichia coli [7] = assay: Antimicrobial activity against Escherichia coli 2062717 B-P isolated from patient with pyelonephritis assessed as >3-log reduction in urinary bacterial titer after 24 hrs; assay type: functional, Urine
Escherichia coli [8] = assay: Antimicrobial activity against Escherichia coli 1949821 B-M isolated from patient with pyelonephritis assessed as >3-log reduction in urinary bacterial titer after 20 hrs; assay type: functional, Urine; how it was run: as §1
[9] = Drug excretion in pyelonephritis patient urine at 500 mg/kg, iv administered every 8 hrs; assay type: ADME, organism-based; design: dose 500 mg/kg, route intravenous; details: human, read-out: Activity
Escherichia coli [10] = assay: Antimicrobial activity against Escherichia coli 1135121 isolated from patient with pyelonephritis assessed as >3-log reduction in urinary bacterial titer after 4 hrs; assay type: functional, Urine
How it was run: (§3)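 Urine was collected before dosing and on day 3 of i.v. therapy (steady state), in 4-h intervals from infusion start (0–4 to 20–24 h), stored at −80°C and sterile filtered. It was serially diluted twofold (1:0 to 1:131,072) in the patient's drug-free pre-dose urine. Microdilution used an inoculum of 1.0 x 10^6–9.5 x 10^6 CFU/ml, incubated 18 h at 37°C, then subcultured 24 h on blood agar. The endpoint was >99.9% kill, reported as reciprocal titer.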

Proteus mirabilis [11] = assay: Antimicrobial activity against Proteus mirabilis 1134841 isolated from patient with pyelonephritis assessed as >3-log reduction in urinary bacterial titer after 24 hrs; assay type: functional, Urine; how it was run: as §2
Proteus mirabilis [12] = assay: Antimicrobial activity against Proteus mirabilis 1134841 isolated from patient with pyelonephritis assessed as >3-log reduction in urinary bacterial titer after 12 hrs; assay type: functional, Urine; how it was run: as §2
Escherichia coli [13] = assay: Antimicrobial activity against Escherichia coli 1949821 B-M isolated from patient with pyelonephritis assessed as >3-log reduction in urinary bacterial titer after 4 hrs; assay type: functional, Urine; how it was run: as §1
Staphylococcus aureus [14] = assay: Antimicrobial activity against Staphylococcus aureus 1134684 isolated from patient with pyelonephritis assessed as >3-log reduction in urinary bacterial titer after 24 hrs; assay type: functional, Urine; how it was run: as §2
Enterococcus faecalis [15] = assay: Antimicrobial activity against Enterococcus faecalis 2215770 B-T isolated from patient with pyelonephritis assessed as >3-log reduction in urinary bacterial titer after 24 hrs; assay type: functional, Urine; how it was run: as §3
Staphylococcus aureus [16] = assay: Antimicrobial activity against Staphylococcus aureus 1134684 isolated from patient with pyelonephritis assessed as >3-log reduction in urinary bacterial titer after 12 hrs; assay type: functional, Urine; how it was run: as §2
Escherichia coli [17] = assay: Antimicrobial activity against Escherichia coli 1949820 B-N isolated from patient with pyelonephritis assessed as >3-log reduction in urinary bacterial titer after 24 hrs; assay type: functional, Urine; how it was run: as §1
Escherichia coli [18] = assay: Antimicrobial activity against Escherichia coli 1949826 B-L isolated from patient with pyelonephritis assessed as >3-log reduction in urinary bacterial titer after 20 hrs; assay type: functional, Urine; how it was run: as §2
Pseudomonas aeruginosa [19] = assay: Antimicrobial activity against Pseudomonas aeruginosa 1134642 isolated from patient with pyelonephritis assessed as >3-log reduction in urinary bacterial titer after 4 hrs; assay type: functional, Urine; how it was run: as §2
Pseudomonas aeruginosa [20] = assay: Antimicrobial activity against Pseudomonas aeruginosa 2062713 B-Q isolated from patient with pyelonephritis by Etest; assay type: functional
Escherichia coli [21] = assay: Antimicrobial activity against Escherichia coli 1135121 isolated from patient with pyelonephritis assessed as >3-log reduction in urinary bacterial titer after 20 hrs; assay type: functional, Urine; how it was run: as §3
Pseudomonas aeruginosa [22] = assay: Antimicrobial activity against Pseudomonas aeruginosa […] assessed as >3-log reduction in urinary bacterial titer after 16 hrs; assay type: functional, Urine; how it was run: as §2
Escherichia coli [23] = assay: Antimicrobial activity against Escherichia coli 1135121 isolated from patient with pyelonephritis assessed as >3-log reduction in urinary bacterial titer after 16 hrs; assay type: functional, Urine; how it was run: as §3
Escherichia coli [24] = assay: Antimicrobial activity against Escherichia coli 1949820 B-N isolated from patient with pyelonephritis assessed as >3-log reduction in urinary bacterial titer after 4 hrs; assay type: functional, Urine; how it was run: as §1
Proteus mirabilis [25] = assay: Antimicrobial activity against Proteus mirabilis 1134841 isolated from patient with pyelonephritis assessed as >3-log reduction in urinary bacterial titer after 4 hrs; assay type: functional, Urine; how it was run: as §2
Escherichia coli [26] = assay: Antimicrobial activity against Escherichia coli 1949820 B-N isolated from patient with pyelonephritis assessed as >3-log reduction in urinary bacterial titer after 16 hrs; assay type: functional, Urine; how it was run: as §1
Escherichia coli [27] = assay: Antimicrobial activity against Escherichia coli 1949825 B-K isolated from patient with pyelonephritis assessed as >3-log reduction in urinary bacterial titer after 24 hrs; assay type: functional, Urine; how it was run: as §2
Staphylococcus aureus [28] = assay: Antimicrobial activity against Staphylococcus aureus 1134684 isolated from patient with pyelonephritis assessed as >3-log reduction in urinary bacterial titer after 8 hrs; assay type: functional, Urine; how it was run: as §2
Escherichia coli [29] = assay: Antimicrobial activity against Escherichia coli 1889646 B-F isolated from patient with pyelonephritis by Etest; assay type: functional
Escherichia coli [30] = assay: Antimicrobial activity against Escherichia coli 2297257 B-W isolated from patient with pyelonephritis assessed as >3-log reduction in urinary bacterial titer after 20 hrs; assay type: functional, Urine
Proteus mirabilis [31] = assay: Antimicrobial activity against Proteus mirabilis 1134841 isolated from patient with pyelonephritis assessed as >3-log reduction in urinary bacterial titer after 8 hrs; assay type: functional, Urine; how it was run: as §2
[32] = tested on: Staphylococcus epidermidis; assay: Antimicrobial activity against Staphylococcus epidermidis 2297262-9 B-V isolated from patient with pyelonephritis assessed as >3-log reduction in urinary bacterial titer after 20 hrs; assay type: functional, Urine
Enterococcus faecalis [33] = assay: Antimicrobial activity against Enterococcus faecalis 2297262-10 B-V isolated from patient with pyelonephritis assessed as >3-log reduction in urinary bacterial titer after 16 hrs; assay type: functional, Urine; how it was run: as §3
Staphylococcus aureus [34] = assay: Antimicrobial activity against Staphylococcus aureus 1889640 A-Z isolated from patient with pyelonephritis assessed as >3-log reduction in urinary bacterial titer after 16 hrs; assay type: functional, Urine
Pseudomonas aeruginosa [35] = assay: Antimicrobial activity against Pseudomonas aeruginosa 1821383 B-E isolated from patient with pyelonephritis assessed as >3-log reduction in urinary bacterial titer after 12 hrs; assay type: functional, Urine

| Structure (SMILES) | MIC (Escherichia coli [1]) [µg/mL] | MIC (Enterococcus faecalis [2]) [µg/mL] | urinary bactericidal titer (Escherichia coli [3]) [titer] | MIC (Pseudomonas aeruginosa [4]) [µg/mL] | Time (Escherichia coli [5]) [h] | urinary bactericidal titer (Escherichia coli [6]) [titer] | urinary bactericidal titer (Escherichia coli [8]) [titer] | dose excreted at 8 h [9] [%] | urinary bactericidal titer (Escherichia coli [10]) [reciprocal titer] | urinary bactericidal titer (Proteus mirabilis [11]) [reciprocal titer] | urinary bactericidal titer (Proteus mirabilis [12]) [reciprocal titer] | urinary bactericidal titer (Staphylococcus aureus [14]) [reciprocal titer] | urinary bactericidal titer (Staphylococcus aureus [16]) [reciprocal titer] | Time (Escherichia coli [17]) [h] | urinary bactericidal titer (Pseudomonas aeruginosa [19]) [reciprocal titer] | urinary bactericidal titer (Escherichia coli [21]) [titer] | urinary bactericidal titer (Pseudomonas aeruginosa [22]) [reciprocal titer] | urinary bactericidal titer (Escherichia coli [23]) [reciprocal titer] | urinary bactericidal titer (Escherichia coli [24]) [titer] | urinary bactericidal titer (Proteus mirabilis [25]) [reciprocal titer] | other results |
| --- | --- | --- | --- | --- | --- | --- | --- | --- | --- | --- | --- | --- | --- | --- | --- | --- | --- | --- | --- | --- | --- |
| C[C@@H](O)[C@H]1C(=O)N2C(C(=O)O)=C(S[C@@H]3CN[C@H](CNS(N)(=O)=O)C3)[C@H](C)[C@H]12 [DORIPENEM] | ≤ 0.015 | 4 (≈ 9.51 µM) | 32800 | 0.12 (≈ 0.285 µM) | 8192 | 12300 | 32800 | 80 | 49200 | 512 | 6140 | 1.5 | 12 | 5120 | 4096 | 32800 | 1540 | 8192 | 32800 | 2048 | urinary bactericidal titer (Escherichia coli [7]): 2048 reciprocal titer; urinary bactericidal titer (Escherichia coli [13]): 32800; urinary bactericidal titer (Enterococcus faecalis [15]): 512 reciprocal titer; urinary bactericidal titer (Escherichia coli [18]): 65500 reciprocal titer; MIC (Pseudomonas aeruginosa [20]): 0.5 µg/mL (≈ 1.19 µM); Time (Escherichia coli [26]): 8192 h; urinary bactericidal titer (Escherichia coli [27]): 256 reciprocal titer; urinary bactericidal titer (Staphylococcus aureus [28]): 4 reciprocal titer; MIC (Escherichia coli [29]): 0.03 µg/mL (≈ 0.0713 µM); urinary bactericidal titer (Escherichia coli [30]): 32800 titer; urinary bactericidal titer (Proteus mirabilis [31]): 1024 reciprocal titer |
| C[C@H]1COc2c(N3CCN(C)CC3)c(F)cc3c(=O)c(C(=O)O)cn1c23.C[C@H]1COc2c(N3CCN(C)CC3)c(F)cc3c(=O)c(C(=O)O)cn1c23.O [LEVOFLOXACIN] | 8 | 1 | 64 | 0.25 | 48 | 128 | 48 | 80 | 8 | 0 | 0 | 2 | 4 | 0 | 2 | 3 | 8 | 2.5 | 4 | 0 | urinary bactericidal titer [32]: 2 reciprocal titer; Time (Escherichia coli [13]): 192 h; urinary bactericidal titer (Enterococcus faecalis [33]): 0 reciprocal titer; urinary bactericidal titer (Staphylococcus aureus [34]): 128 reciprocal titer; urinary bactericidal titer (Pseudomonas aeruginosa [35]): 128 reciprocal titer; Time (Escherichia coli [26]): 0.5 h; urinary bactericidal titer (Staphylococcus aureus [28]): 4 reciprocal titer; MIC (Escherichia coli [29]): > 8 µg/mL; urinary bactericidal titer (Proteus mirabilis [31]): 0 reciprocal titer |
